Laboratory results: ChEMBL document CHEMBL4002637, “Synthesis, characterization, in vitro SAR and in vivo evaluation of N,N'bisnaphthylmethyl 2-alkyl substituted imidazolium salts against NSCLC” (Bioorg Med Chem Lett, 2017)

Experiments:
NCI-H460 [1] = assay: Antiproliferative activity against human NCI-H460 cells using 1% DMSO/water compound formulation after 72 hrs by MTT assay; format: functional, cell-based; details: NCI-H460, 72 h
Method in brief: (§1)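 MTT anti-proliferation on NSCLC lines. Compounds dissolved in DMSO, diluted with water to 1% DMSO, then into growth medium (max 0.032% DMSO on cells); or dissolved in 10% (w/v) 2-HPβCD in water, then diluted (max 0.008% w/w 2-HPβCD in wells; vehicle controls at 0.008%). IC50 = concentration giving 50% loss of viability versus control cells. Cisplatin dissolved in water with stirring.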

NCI-H460 [2] = assay: Antiproliferative activity against human NCI-H460 cells using 10% 2-HPbetaCD compound formulation after 72 hrs by MTT assay; format: functional, cell-based; details: NCI-H460, 72 h; method in brief: as §1
NCI-H1975 [3] = assay: Antiproliferative activity against human NCI-H1975 cells using 1% DMSO/water compound formulation after 72 hrs by MTT assay; format: functional, cell-based; details: NCI-H1975, 72 h; method in brief: as §1
NCI-H1975 [4] = assay: Antiproliferative activity against human NCI-H1975 cells using 10% 2-HPbetaCD compound formulation after 72 hrs by MTT assay; format: functional, cell-based; details: NCI-H1975, 72 h; method in brief: as §1
A549 [5] = assay: Antiproliferative activity against human A549 cells using 1% DMSO/water compound formulation after 72 hrs by MTT assay; format: functional, cell-based; details: A549, 72 h; method in brief: as §1
A549 [6] = assay: Antiproliferative activity against human A549 cells using 10% 2-HPbetaCD compound formulation after 72 hrs by MTT assay; format: functional, cell-based; details: A549, 72 h; method in brief: as §1
HCC827 [7] = assay: Antiproliferative activity against human HCC827 cells using 1% DMSO/water compound formulation after 72 hrs by MTT assay; format: functional, cell-based; details: HCC827, 72 h; method in brief: as §1
HCC827 [8] = assay: Antiproliferative activity against human HCC827 cells using 10% 2-HPbetaCD compound formulation after 72 hrs by MTT assay; format: functional, cell-based; details: HCC827, 72 h; method in brief: as §1
[9] = Aqueous solubility of the compound in water; format: physicochemical; details: buffer
[10] = Solubility of the compound in 1% DMSO/water solution; format: physicochemical; details: buffer
[11] = Solubility of the compound in 10% 2-HPbetaCD/water solution; format: physicochemical
A549 [12] = assay: Growth inhibition of human A549 cells assessed as cell growth at 10 uM after 24 hrs by SRB assay relative to control; format: functional; details: A549, 24 h, read-out: Activity
Method in brief: (§2)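 NCI DTP one-dose screen: cells plated at density set by doubling rate, incubated overnight, then exposed to compound at 10 μM for 24 hours. Growth percentage from protein density at end versus start of experiment, relative to initial cell number.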

EKVX [13] = assay: Growth inhibition of human EKVX cells assessed as cell growth at 10 uM after 24 hrs by SRB assay relative to control; format: functional; details: read-out: Activity; method in brief: as §2
HOP-62 [14] = assay: Growth inhibition of human HOP62 cells assessed as cell growth at 10 uM after 24 hrs by SRB assay relative to control; format: functional; details: HOP-62, 24 h, read-out: Activity; method in brief: as §2
HOP-92 [15] = assay: Growth inhibition of human HOP92 cells assessed as cell growth at 10 uM after 24 hrs by SRB assay relative to control; format: functional; details: HOP-92, 24 h, read-out: Activity; method in brief: as §2
NCI-H226 [16] = assay: Growth inhibition of human NCI-H226 cells assessed as cell growth at 10 uM after 24 hrs by SRB assay relative to control; format: functional; details: NCI-H226, 24 h, read-out: Activity; method in brief: as §2
NCI-H23 [17] = assay: Growth inhibition of human NCI-H23 cells assessed as cell growth at 10 uM after 24 hrs by SRB assay relative to control; format: functional; details: NCI-H23, 24 h, read-out: Activity; method in brief: as §2
NCI-H322M [18] = assay: Growth inhibition of human NCI-H322M cells assessed as cell growth at 10 uM after 24 hrs by SRB assay relative to control; format: functional; details: read-out: Activity; method in brief: as §2
NCI-H460 [19] = assay: Growth inhibition of human NCI-H460 cells assessed as cell growth at 10 uM after 24 hrs by SRB assay relative to control; format: functional; details: NCI-H460, 24 h, read-out: Activity; method in brief: as §2
NCI-H23 [20] = assay: Growth inhibition of human NCI-H23 cells after 24 hrs by SRB assay; format: functional; details: NCI-H23, 24 h; for CC50: read-out: LC50 (the source's name)
NCI-H322M [21] = assay: Growth inhibition of human NCI-H322M cells after 24 hrs by SRB assay; format: functional
A549 [22] = assay: Growth inhibition of human A549 cells after 24 hrs by SRB assay; format: functional; details: A549, 24 h
EKVX [23] = assay: Growth inhibition of human EKVX cells after 24 hrs by SRB assay; format: functional
HOP-62 [24] = assay: Growth inhibition of human HOP62 cells after 24 hrs by SRB assay; format: functional; details: HOP-62, 24 h
HOP-92 [25] = assay: Growth inhibition of human HOP92 cells after 24 hrs by SRB assay; format: functional; details: HOP-92, 24 h
NCI-H226 [26] = assay: Growth inhibition of human NCI-H226 cells after 24 hrs by SRB assay; format: functional; details: NCI-H226, 24 h
NCI-H460 [27] = assay: Growth inhibition of human NCI-H460 cells after 24 hrs by SRB assay; format: functional; details: NCI-H460, 24 h
NCI-H522 = assay: Growth inhibition of human NCI-H522 cells after 24 hrs by SRB assay; format: functional; details: NCI-H522, 24 h
[28] = read-out: LC50 (the source's name)

In the case of `CCCCc1n(Cc2ccc3ccccc3c2)cc[n+]1Cc1ccc2ccccc2c1.[Br-]`, the IC50 (NCI-H460 [1]) is reported as 2.62 µM, the IC50 (NCI-H460 [2]) is reported as 2.43 µM and the IC50 (NCI-H1975 [3]) is reported as 1.74 µM. It also gave an IC50 (NCI-H1975 [4]) of 1.02 µM, an IC50 (A549 [5]) of 3.5 µM and an IC50 (A549 [6]) of 3.25 µM. The IC50 (HCC827 [7]) was 2.64 µM, the IC50 (HCC827 [8]) was 2.18 µM and the solubility [9] was under 500 µg/mL. For the same compound, the solubility [10] was “Soluble”, the solubility ([11]; buffer) was over 4400 µg/mL and the growth at 10 µM (A549 [12]) was 29.8%. The growth at 10 µM (EKVX [13]) was 14.4%, the growth at 10 µM (HOP-62 [14]) was -2.71% and the growth at 10 µM (HOP-92 [15]) was -38.2%. For the same compound, the growth at 10 µM (NCI-H226 [16]) was -0.47%, the growth at 10 µM (NCI-H23 [17]) was -23.8% and the growth at 10 µM (NCI-H322M [18]) was 23.3%. The growth at 10 µM (NCI-H460 [19]) was -13.1%, the GI50 (NCI-H23 [20]) was 0.793 µM and the TGI (NCI-H23 [20]) was 2.31 µM. For the same compound, the CC50 (NCI-H23 [20]) was 5.85 µM, the GI50 (NCI-H322M [21]) was 1.38 µM and the TGI (NCI-H322M [21]) was 2.75 µM.
With `CC(C)c1n(Cc2ccc3ccccc3c2)cc[n+]1Cc1ccc2ccccc2c1.[Br-]` the IC50 (NCI-H460 [1]) was 0.92 µM, the IC50 (NCI-H460 [2]) was 0.86 µM and the IC50 (NCI-H1975 [3]) was 0.69 µM. The IC50 (NCI-H1975 [4]) was 0.62 µM, the IC50 (A549 [5]) was 2.54 µM and the IC50 (A549 [6]) was 2.13 µM. It also gave an IC50 (HCC827 [7]) of 1.29 µM, an IC50 (HCC827 [8]) of 1.14 µM and a solubility [9] of under 500 µg/mL. For the same compound, the solubility [10] was “Soluble” and the solubility ([11]; 10% 2-HPbetaCD/water solution, read-out: solubility) was over 4400 µg/mL.
In the case of `CCCc1n(Cc2ccc3ccccc3c2)cc[n+]1Cc1ccc2ccccc2c1.[Br-]`, the IC50 (NCI-H460 [1]) is reported as 1.91 µM, the IC50 (NCI-H460 [2]) is reported as 2.13 µM and the IC50 (NCI-H1975 [3]) is reported as 0.85 µM. For the same compound, the IC50 (NCI-H1975 [4]) was 0.63 µM, the IC50 (A549 [5]) was 2.93 µM and the IC50 (A549 [6]) was 2.81 µM. For the same compound, the IC50 (HCC827 [7]) was 1.45 µM, the IC50 (HCC827 [8]) was 1.25 µM and the solubility [9] was under 500 µg/mL. The solubility [10] was “Soluble”, the solubility ([11]; buffer) was over 4400 µg/mL and the growth at 10 µM (A549 [12]) was 31.6%. For the same compound, the growth at 10 µM (EKVX [13]) was 21.1%, the growth at 10 µM (HOP-62 [14]) was 5.82% and the growth at 10 µM (HOP-92 [15]) was -38.3%. The growth at 10 µM (NCI-H226 [16]) was 0.23%, the growth at 10 µM (NCI-H23 [17]) was -28.2% and the growth at 10 µM (NCI-H322M [18]) was 23.2%. For the same compound, the growth at 10 µM (NCI-H460 [19]) was 3.26%, the GI50 (A549 [22]) was 2.67 µM and the TGI (A549 [22]) was 12.1 µM. For the same compound, the CC50 (A549 [22]; [28]) was 60.3 µM, the GI50 (EKVX [23]) was 1.71 µM and the LC50 (EKVX [23]) was 60.5 µM. It also gave a TGI (EKVX [23]) of 11.4 µM, a GI50 (HOP-62 [24]) of 1.26 µM and an LC50 (HOP-62 [24]) of 6.19 µM. The TGI (HOP-62 [24]) was 2.8 µM, the GI50 (HOP-92 [25]) was 0.863 µM and the TGI (HOP-92 [25]) was 2.66 µM. It also gave a CC50 (HOP-92 [25]; [28]) of 7.58 µM, a GI50 (NCI-H226 [26]) of 1.31 µM and an LC50 (NCI-H226 [26]) of over 100 µM. For the same compound, the TGI (NCI-H226 [26]) was 3.92 µM, the GI50 (NCI-H23 [20]) was 0.521 µM and the TGI (NCI-H23 [20]) was 2.51 µM. For the same compound, the CC50 (NCI-H23 [20]) was 9.77 µM, the GI50 (NCI-H322M [21]) was 1.96 µM and the LC50 (lethal concentration 50%) (NCI-H322M [21]) was 23.8 µM. The TGI (NCI-H322M [21]) was 6 µM, the GI50 (NCI-H460 [27]) was 1.22 µM and the TGI (NCI-H460 [27]) was 3.01 µM. The CC50 (NCI-H460 [27]; [28]) was 7.44 µM, the GI50 (NCI-H522) was 0.378 µM and the TGI (NCI-H522) was 1.68 µM. The CC50 (NCI-H522; [28]) was 4.92 µM.
